This is a sample that favours compounds with a hit; in the whole collection about 3.5% have one here.
MrgX1 PAM: human MrgX1 positive allosteric modulation, primary screen. actives 0.63% (n = 310,000). B-score at 10 µM. AID 588675. Q96LB2. MrgX1-HEK293, Fluo-4 calcium flux, FDSS; active compounds read high;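 active means plate-corrected calcium response at least 3 library SD above typical, normal starting fluorescence, not activating the receptor alone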;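 further: compound read alongside a low EC10 to EC30 dose of BAM8-22 agonist; peak minus trough fluorescence over baseline measured at the second addition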
Target sequence (Q96LB2 whole entry, looked up): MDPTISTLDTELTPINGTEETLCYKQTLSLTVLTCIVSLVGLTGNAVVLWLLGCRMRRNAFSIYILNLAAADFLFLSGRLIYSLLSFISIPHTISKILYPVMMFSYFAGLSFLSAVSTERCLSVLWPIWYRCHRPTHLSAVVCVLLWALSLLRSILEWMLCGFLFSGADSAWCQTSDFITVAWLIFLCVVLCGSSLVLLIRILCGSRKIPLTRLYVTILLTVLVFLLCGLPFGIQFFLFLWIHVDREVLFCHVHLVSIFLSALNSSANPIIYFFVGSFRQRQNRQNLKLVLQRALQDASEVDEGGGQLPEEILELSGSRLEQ
RGS4 act: RGS4 potentiation or activation; HEK293 M3R/inducible RGS4, carbachol calcium flux Fluo4; active compounds read low; B-score at 10 µM; actives 0.92% (n = 310,000); AID 463111;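 active means B-score of the integrated calcium signal more than 4 SD below the library mean, with starting fluorescence not abnormally high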;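 further: negative B-score means reduced calcium response which marks RGS4 activation or potentiation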
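Assay system: Inducible-RGS4 HEK293 cells carrying M3 receptor | Schedule: Compound preincubation 20 min at room temperature before agonist | Signal: Kinetic calcium fluorescence imaging with Fluo4-AM dye, 2 µM | Read-out basis: B score from integrated fluorescence ratio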
MrgX1 ag: human MrgX1 receptor agonism, primary screen; Q96LB2; MrgX1-HEK293 cells, Fluo-4 calcium fluorescence, agonist mode; active compounds read high; AID 588627; B-score at 10 µM; actives 0.44% (n = 310,000);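 active means calcium response B-score plate-corrected fluorescence ratio at least 3 library SD, with starting fluorescence B-score inside 5 SD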
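System – MrgX1-expressing HEK293 cells · Incubation – cells plated overnight, dye loaded 0.5 h 37 °C, 0.5 h room temperature · Technique – kinetic Fluo-4 NW fluorescence of intracellular calcium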
MrgX1 antagonist: antagonists of human MrgX1 receptor; MRGX1-HEK293 calcium flux, Fluo-4, BAM8-22 antagonism; active compounds read low; B-score at 10 µM; actives 1.3% (n = 310,000); AID 588676;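 active means calcium-response B-score plate-corrected more than 3 library SD below zero, starting fluorescence within 5 deviations, no agonist response on first addition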;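 further: peak minus trough fluorescence over baseline after final BAM8-22 challenge near maximal dose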
RGS4 inh: human RGS4 inhibition; actives 0.45% (n = 310,000); P49798; B-score at 10 µM; HEK293 M3R/RGS4 inducible, Fluo-4 calcium flux; active compounds read high; triggered by carbachol at its EC20;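 active means B-score, a plate-corrected calcium signal, over three deviations above library mean, with baseline fluorescence within five deviations of library mean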;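 further: RGS4 expression induced by doxycycline in cells with stable M3 receptor; B-score is computed from the integrated fluorescence ratio over baseline after carbachol; higher B-score means a larger calcium signal and so more RGS4 inhibition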
MrgX1 antag conf: confirmation of human MrgX1 receptor antagonists | shares compounds with MrgX1 antagonist | MrgX1-HEK293, BAM8-22 calcium flux, Fluo-4; active compounds read low | remaining BAM8-22 calcium response % of control (active compounds read low), % at 10 µM | actives 19% (n = 2,300);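 active means remaining agonist calcium response no higher than 100% minus 3 SD of agonist-only control wells, with starting fluorescence near control levels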;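 further: agonist BAM8-22 given at a near maximal EC90 to ECmax level; peak minus minimum fluorescence divided by baseline after agonist addition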
HEK293 Ca flux: activity in parental HEK293 cells lacking MrgX1 | fluorescence ratio F(max-min)/F0 at 10 µM | shares compounds with MrgX1 antagonist | Fluo-4 calcium fluorescence, FDSS | actives 2% (n = 4,000);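 active means duplicate-averaged calcium fluorescence ratio at least three times the standard deviation of buffer wells, a nonspecific response in parental cells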
HEK293 Ca counter: activity in parental HEK293 cells without MrgX1; fluorescence ratio F(max-min)/F0 at 10 µM; actives 0.4% (n = 4,000); parental HEK293 calcium flux, Fluo-4 fluorescence ratio; active compounds read high; shares compounds with MrgX1 antagonist;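 active means calcium fluorescence ratio, averaged over duplicates, at least 3 SD of the buffer-well ratio, meaning a nonspecific response in receptor-free cells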;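 further: untransfected parental HEK293 lacking MrgX1 used as counterscreen for MrgX1 allosteric activators; fluorescence change taken during the second addition on a kinetic imager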
HEK293 Ca cntr2: MrgX1 activator counter-screen hit in parental HEK293 cells | shares compounds with MrgX1 antagonist | actives 8.7% (n = 4,000) | fluorescence ratio F(max-min)/F0 at 10 µM | Fluo-4 calcium fluorescence (FDSS); active compounds read high | AID 624115;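 active means calcium fluorescence ratio at least three times the spread of buffer wells, meaning a non-specific response in parental cells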
Each line names hits and unclear results; the compound was inactive in the other large screens (follow-up assays come after a bar, where shown).

Cc1c(C(=O)N2CCC3(CC2)OCCO3)oc2ccccc12	none
Cc1c(C(=O)N2CCC3(CC2)OCCO3)oc2ccc(S(=O)(=O)N3CCOCC3)cc12	MrgX1 antagonist -4.53 | MrgX1 antag conf inactive | HEK293 Ca flux inactive | HEK293 Ca counter inactive | HEK293 Ca cntr2 inactive
FC(F)(F)c1cccc(-n2nnnc2C2(N3CCOCC3)CCCCC2)c1	MrgX1 antagonist -5.13 | MrgX1 antag conf inactive | HEK293 Ca flux inactive | HEK293 Ca counter inactive | HEK293 Ca cntr2 inactive
CC[n+]1c(/C=C/C=C/c2ccc(N(C)C)cc2)sc2ccccc21	none
CCC1C(C#N)=C(N)Oc2c1c(=O)oc1ccccc21 (stereo not given)	none
COP(=O)(OC)C(NC(=O)/C=C/c1ccccc1)C(Cl)(Cl)Cl (stereo not given)	none
O=C1OC(c2ccc(Br)cc2)=N/C1=C\N1CC2CC(C1)c1cccc(=O)n1C2 (stereo not given)	none
CCN1CCN(Cc2ccc(OC(F)(F)F)cc2)CC1	none
COc1cccc(-n2c(/C=C/c3ccc(O)c(O)c3)nc3ccccc3c2=O)c1	MrgX1 antagonist -5.72 | MrgX1 antag conf inactive | HEK293 Ca flux inactive | HEK293 Ca counter inactive | HEK293 Ca cntr2 inactive
O=c1cccc2n1CC1CC2CN(C(c2ccccc2)c2sc3ncnn3c2O)C1 (stereo not given)	none
CC(C)CCn1c(=O)c(C(=O)NCc2ccc3c(c2)OCO3)c(O)c2ccccc21	MrgX1 antagonist -7.7 | MrgX1 antag conf inactive | HEK293 Ca flux inactive | HEK293 Ca counter inactive | HEK293 Ca cntr2 inactive
Cc1sc2ncnc(N3CCC(C(=O)Nc4ccc(C#N)c(Cl)c4)CC3)c2c1C	MrgX1 antagonist -5.84 | MrgX1 antag conf inactive | HEK293 Ca flux inactive | HEK293 Ca counter inactive | HEK293 Ca cntr2 inactive
CN1CCN(c2ccc([N+](=O)[O-])c(N3CCCCC3)c2)CC1	none
CC1C(c2cccs2)=[N+]([O-])C(C)(C(=O)c2cccs2)N1O (stereo not given)	none
COc1ccccc1-n1c(-c2ccoc2)nc2ccccc2c1=O	MrgX1 antagonist -4.73 | MrgX1 antag conf inactive | HEK293 Ca flux inactive | HEK293 Ca counter inactive | HEK293 Ca cntr2 inactive
CC(C)CC1C(C#N)=C(N)Oc2c1c(=O)oc1ccccc21 (stereo not given)	MrgX1 antagonist -6.3 | MrgX1 antag conf inactive | HEK293 Ca flux inactive | HEK293 Ca counter inactive | HEK293 Ca cntr2 inactive
COc1cc(N2C(=O)CC(=O)NC2=O)cc(OC)c1OC	MrgX1 antagonist -5.15 | MrgX1 antag conf 82.1% | HEK293 Ca flux inactive | HEK293 Ca counter inactive | HEK293 Ca cntr2 inactive

Screening results (PubChem BioAssay)
